This note sets out measurements from ChEMBL document CHEMBL4680064, “Natural product inspired optimization of a selective TRPV6 calcium channel inhibitor” (RSC Med Chem, 2020).

Calls of active or inactive are those of the source. The rule behind the calls is not given here.

In data set [1] the test system is T47D. The data set is described as follows: Cytotoxicity against human T47D cells assessed as induction of cell morphological changes at 100 uM by inverted microscopic analysis. Type of data set: cell-based. Summed up:
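T47D cells, cultured and treated as in the 6-day XTT proliferation assay, were photographed for morphology after exposure at 100 μM and compared with control cultures.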

The test system of data set [2] is HEK293. The data set is described as follows: Antiproliferative activity human HEK293 cells expressing human TRPV6 assessed as cell growth inhibition at 0.4 to 100 uM after 6 days by XTT assay. Type of data set: cell-based. As to conditions: hek293, 144 h, dose 0.4-100 µM, time 6 day.
In the next data set the target is D(1A) dopamine receptor (Homo sapiens, UniProt P21728). The data set is described as follows: Inhibition of human dopamine D1 receptor at 10 uM.
Chain of D(1A) dopamine receptor (P21728 whole entry): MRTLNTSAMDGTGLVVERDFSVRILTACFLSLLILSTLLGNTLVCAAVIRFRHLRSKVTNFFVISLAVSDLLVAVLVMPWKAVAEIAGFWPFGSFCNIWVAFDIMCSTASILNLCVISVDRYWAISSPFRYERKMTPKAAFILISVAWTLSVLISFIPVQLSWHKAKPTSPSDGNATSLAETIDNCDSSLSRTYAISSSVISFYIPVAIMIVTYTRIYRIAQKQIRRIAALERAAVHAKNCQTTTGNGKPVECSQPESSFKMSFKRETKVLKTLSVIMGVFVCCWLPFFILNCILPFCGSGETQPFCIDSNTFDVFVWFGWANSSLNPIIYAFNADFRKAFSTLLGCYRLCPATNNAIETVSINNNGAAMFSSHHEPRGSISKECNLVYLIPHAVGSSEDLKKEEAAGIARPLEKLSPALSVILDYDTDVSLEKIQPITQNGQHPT
The test system of the next data set is MDA-MB-231. The data set is described as follows: Antiproliferative activity against human MDA-MB-231 cells assessed as cell growth inhibition at 0.4 to 100 uM after 6 days by XTT assay. In kind it is cell-based. As to conditions: mda-mb-231, 144 h, dose 0.4-100 µM, time 6 day. Summed up: (§1)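 Cells grown in RPMI with 10% FBS, 2 mM L-glutamine, penicillin/streptomycin and 1% non-essential amino acids. Seeded at 5 x 10³ cells/well and left 24 h at 37 °C, then treated at 100 μM to 0.4 μM. Exposure 6 days at 37 °C with fresh treatment medium every 48 h. Doxorubicin 10 μM and DMSO 0.01% served as controls. XTT with 1.25% PMS for 2 h; absorbance at 450 minus 650 nm, as % viable versus DMSO. Curves fitted by four-parameter non-linear regression. Mean ± SEM, n = 3/concentration, ≥3 independent experiments.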

In data set [3] the target is T1, Transient receptor potential cation channel subfamily V member 6 (Homo sapiens) (UniProt Q9H1D0).
T1 sequence (whole entry): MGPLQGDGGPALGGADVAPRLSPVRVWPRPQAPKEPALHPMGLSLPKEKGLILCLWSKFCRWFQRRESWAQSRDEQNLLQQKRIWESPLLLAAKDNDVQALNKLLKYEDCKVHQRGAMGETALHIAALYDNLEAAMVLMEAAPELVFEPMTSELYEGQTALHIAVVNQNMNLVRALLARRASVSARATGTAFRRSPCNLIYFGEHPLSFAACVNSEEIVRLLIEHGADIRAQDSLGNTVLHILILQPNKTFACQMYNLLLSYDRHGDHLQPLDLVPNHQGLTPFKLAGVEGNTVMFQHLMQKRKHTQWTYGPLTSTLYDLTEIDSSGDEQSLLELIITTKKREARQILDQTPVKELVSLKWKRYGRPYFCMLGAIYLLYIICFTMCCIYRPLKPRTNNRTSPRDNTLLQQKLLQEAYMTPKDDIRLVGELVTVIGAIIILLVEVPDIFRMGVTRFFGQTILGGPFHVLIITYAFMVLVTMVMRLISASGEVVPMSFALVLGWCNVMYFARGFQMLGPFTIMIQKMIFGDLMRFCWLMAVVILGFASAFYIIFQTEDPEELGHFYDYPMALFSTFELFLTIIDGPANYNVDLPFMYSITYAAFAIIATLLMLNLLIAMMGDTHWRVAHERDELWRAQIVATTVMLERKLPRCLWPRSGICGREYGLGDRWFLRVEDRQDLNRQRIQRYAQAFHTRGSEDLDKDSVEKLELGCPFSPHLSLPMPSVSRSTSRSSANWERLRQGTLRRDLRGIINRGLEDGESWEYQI
The data set is described as follows: Inhibition of human TRPV6 expressed in HEK293 cells assessed as reduction in cadmium induced cytotoxicity by measuring increase in cell survival at 10 uM incubated for 24 hrs by XTT assay. Type of data set: cell-based. Summed up: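 HEK293 wt or HEK-hTRPV6 cells in DMEM with 10% FBS, glutamine, penicillin/streptomycin and non-essential amino acids. Seeded at 1.5 x 10⁴ cells/well and left 24 h, then given CdCl2 at 50 to 0.05 µM with or without test compound at 1.0 or 10 µM; blank was 0.01% DMSO. Incubation 24 h at 37 °C. XTT/PMS read for 2 h at A450−A650, as % viable versus blank. n = 4/concentration, 2 independent experiments.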

Data set [4] addresses T2, Alpha-1A adrenergic receptor (Homo sapiens, UniProt P35348).
T2 sequence (P35348 whole entry): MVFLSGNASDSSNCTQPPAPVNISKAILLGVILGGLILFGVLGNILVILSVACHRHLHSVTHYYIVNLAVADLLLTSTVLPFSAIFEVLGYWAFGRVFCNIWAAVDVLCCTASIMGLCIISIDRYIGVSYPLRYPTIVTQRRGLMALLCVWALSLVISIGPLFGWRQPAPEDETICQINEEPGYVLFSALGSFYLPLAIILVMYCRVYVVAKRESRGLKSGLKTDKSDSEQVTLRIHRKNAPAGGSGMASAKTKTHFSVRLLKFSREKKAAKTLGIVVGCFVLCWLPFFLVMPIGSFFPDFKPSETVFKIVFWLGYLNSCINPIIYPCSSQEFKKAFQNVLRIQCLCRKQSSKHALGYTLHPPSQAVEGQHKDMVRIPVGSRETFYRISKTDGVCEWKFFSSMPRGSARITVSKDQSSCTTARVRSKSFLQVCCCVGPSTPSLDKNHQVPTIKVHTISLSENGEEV
The data set is described as follows: Inhibition of human alpha1A adrenergic receptor at 10 uM.

In data set [5] the test system is HEK293. The data set is described as follows: Antiproliferative activity against wild type human HEK293 cells assessed as cell growth inhibition at 0.4 to 100 uM after 6 days by XTT assay. The settings on record: hek293, 144 h, dose 0.4-100 µM, time 6 day. In kind it is cell-based. A general note: Formazan colour is commonly taken as a measure of viable cells.
A short description of data set [6]: Inhibition of rat L-type calcium channel (diltiazem site) at 10 uM.
The test system of data set [7] is T47D. The data set is described as follows: Antiproliferative activity against human T47D cells assessed as cell growth inhibition at 0.4 to 100 uM after 6 days by XTT assay. In kind it is cell-based. As to conditions: human, t47d, 144 h, 100 µM; dose 0.4-100 µM, time 6 day. Summed up:
as §1

In data set [8] the target is T3, Muscarinic acetylcholine receptor M1 (Homo sapiens, UniProt P11229).
T3 sequence (P11229 whole entry): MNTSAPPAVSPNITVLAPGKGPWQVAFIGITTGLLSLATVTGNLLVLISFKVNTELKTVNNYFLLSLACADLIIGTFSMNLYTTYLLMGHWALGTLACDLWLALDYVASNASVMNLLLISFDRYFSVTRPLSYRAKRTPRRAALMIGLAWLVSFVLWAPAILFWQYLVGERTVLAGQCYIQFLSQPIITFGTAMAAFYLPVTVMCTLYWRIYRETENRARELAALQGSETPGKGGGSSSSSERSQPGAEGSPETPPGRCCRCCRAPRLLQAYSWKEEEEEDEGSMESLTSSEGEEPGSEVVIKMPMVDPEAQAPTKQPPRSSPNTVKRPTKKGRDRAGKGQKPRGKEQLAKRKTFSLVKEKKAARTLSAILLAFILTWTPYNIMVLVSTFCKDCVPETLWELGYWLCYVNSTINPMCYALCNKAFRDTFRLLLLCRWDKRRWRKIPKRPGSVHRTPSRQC
The data set is described as follows: Inhibition of human muscarinic M1 receptor at 10 uM.

The target of data set [9] is Voltage-gated inwardly rectifying potassium channel KCNH2 (Homo sapiens, UniProt Q12809). The data set is described as follows: Inhibition of human ERG at 10 uM.
Chain of Voltage-gated inwardly rectifying potassium channel KCNH2 (Q12809 whole entry): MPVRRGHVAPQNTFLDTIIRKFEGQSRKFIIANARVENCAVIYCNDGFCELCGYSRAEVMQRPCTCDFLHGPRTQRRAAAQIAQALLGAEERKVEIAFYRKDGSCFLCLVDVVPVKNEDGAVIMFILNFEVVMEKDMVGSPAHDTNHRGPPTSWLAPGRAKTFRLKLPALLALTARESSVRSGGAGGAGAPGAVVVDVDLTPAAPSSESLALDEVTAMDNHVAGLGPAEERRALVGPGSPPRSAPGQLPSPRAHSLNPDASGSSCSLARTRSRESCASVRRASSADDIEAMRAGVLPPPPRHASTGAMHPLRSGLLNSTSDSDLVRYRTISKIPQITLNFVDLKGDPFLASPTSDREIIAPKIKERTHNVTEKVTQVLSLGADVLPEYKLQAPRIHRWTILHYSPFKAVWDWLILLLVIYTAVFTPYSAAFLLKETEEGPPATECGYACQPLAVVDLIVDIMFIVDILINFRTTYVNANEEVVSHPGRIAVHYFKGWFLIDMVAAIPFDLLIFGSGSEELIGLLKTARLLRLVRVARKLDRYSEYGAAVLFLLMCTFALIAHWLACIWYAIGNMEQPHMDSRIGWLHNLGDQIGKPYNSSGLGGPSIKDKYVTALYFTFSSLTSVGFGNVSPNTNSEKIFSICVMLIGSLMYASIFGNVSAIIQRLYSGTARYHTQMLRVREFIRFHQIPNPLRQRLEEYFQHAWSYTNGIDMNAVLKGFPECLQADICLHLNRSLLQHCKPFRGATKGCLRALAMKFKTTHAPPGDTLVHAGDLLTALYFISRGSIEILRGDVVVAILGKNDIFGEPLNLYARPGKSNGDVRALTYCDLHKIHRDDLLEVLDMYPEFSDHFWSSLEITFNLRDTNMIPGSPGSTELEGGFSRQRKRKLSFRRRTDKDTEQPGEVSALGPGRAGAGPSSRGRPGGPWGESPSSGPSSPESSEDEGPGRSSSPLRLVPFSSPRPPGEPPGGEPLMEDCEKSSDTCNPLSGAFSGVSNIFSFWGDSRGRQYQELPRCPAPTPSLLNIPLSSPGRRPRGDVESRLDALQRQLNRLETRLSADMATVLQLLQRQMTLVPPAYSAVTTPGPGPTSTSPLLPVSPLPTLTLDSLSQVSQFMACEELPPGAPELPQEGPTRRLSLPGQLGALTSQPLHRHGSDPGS

Regarding `O=c1ccc(CN2CCN([C@H]3CC[C@@](O)(c4cccc(C(F)(F)F)c4)CC3)CC2)c[nH]1`, the Activity entry in the data set with T47D [1], with HEK293 [2], in the data set on MDA-MB-231, in the data set on HEK293 [5] and with T47D [7] was “Non-Toxic” throughout. Besides, the “inhibition (INH)” value (against D(1A) dopamine receptor; in [4]; in data set [6]; in [8]; in data set [9]) was “Not Active” throughout. Besides, the inhibition entry in data set [3] was “Active”.
